Laboratory results reported in ChEMBL document CHEMBL3808346, “Optimization of the phenylurea moiety in a phosphoinositide 3-kinase (PI3K) inhibitor to improve water solubility and the PK profile by introducing a solubilizing group and ortho substituents” (Bioorg Med Chem, 2016).
≈ marks a conversion by molar mass, not a printed value.

What was measured:
[1] = biological target: PI3-kinase p110-alpha/p85-alpha (Homo sapiens, UniProt P42336); assay: Inhibition of human PI3K p110alpha/p85alpha expressed in baculovirus preincubated for 20 mins followed by addition of phosphorylate phosphatidylinositol-4,5-bisphosphate as substrate and ATP measured after 15 mins by AlphaScreen competition assay
Sequence of PI3-kinase p110-alpha/p85-alpha (P27986 whole entry): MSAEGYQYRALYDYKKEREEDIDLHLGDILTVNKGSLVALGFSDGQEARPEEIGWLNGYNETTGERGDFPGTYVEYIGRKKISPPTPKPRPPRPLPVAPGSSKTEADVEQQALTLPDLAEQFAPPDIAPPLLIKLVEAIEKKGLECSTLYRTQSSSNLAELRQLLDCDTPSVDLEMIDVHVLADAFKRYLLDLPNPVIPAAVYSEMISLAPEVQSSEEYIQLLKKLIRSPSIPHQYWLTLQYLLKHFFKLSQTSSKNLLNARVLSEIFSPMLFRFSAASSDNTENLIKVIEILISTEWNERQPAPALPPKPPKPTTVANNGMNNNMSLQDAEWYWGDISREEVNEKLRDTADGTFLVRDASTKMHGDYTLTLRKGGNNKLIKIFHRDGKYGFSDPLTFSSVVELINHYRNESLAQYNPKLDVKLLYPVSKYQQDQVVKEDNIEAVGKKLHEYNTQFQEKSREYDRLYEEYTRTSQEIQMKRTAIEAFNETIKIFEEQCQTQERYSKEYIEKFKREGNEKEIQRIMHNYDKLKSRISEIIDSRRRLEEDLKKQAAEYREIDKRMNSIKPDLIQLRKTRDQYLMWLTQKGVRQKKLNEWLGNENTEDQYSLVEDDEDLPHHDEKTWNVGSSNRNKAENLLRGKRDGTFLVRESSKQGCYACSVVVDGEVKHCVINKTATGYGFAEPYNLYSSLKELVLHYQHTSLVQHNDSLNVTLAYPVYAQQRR
Sequence of PI3-kinase p110-alpha/p85-alpha (P42336 whole entry): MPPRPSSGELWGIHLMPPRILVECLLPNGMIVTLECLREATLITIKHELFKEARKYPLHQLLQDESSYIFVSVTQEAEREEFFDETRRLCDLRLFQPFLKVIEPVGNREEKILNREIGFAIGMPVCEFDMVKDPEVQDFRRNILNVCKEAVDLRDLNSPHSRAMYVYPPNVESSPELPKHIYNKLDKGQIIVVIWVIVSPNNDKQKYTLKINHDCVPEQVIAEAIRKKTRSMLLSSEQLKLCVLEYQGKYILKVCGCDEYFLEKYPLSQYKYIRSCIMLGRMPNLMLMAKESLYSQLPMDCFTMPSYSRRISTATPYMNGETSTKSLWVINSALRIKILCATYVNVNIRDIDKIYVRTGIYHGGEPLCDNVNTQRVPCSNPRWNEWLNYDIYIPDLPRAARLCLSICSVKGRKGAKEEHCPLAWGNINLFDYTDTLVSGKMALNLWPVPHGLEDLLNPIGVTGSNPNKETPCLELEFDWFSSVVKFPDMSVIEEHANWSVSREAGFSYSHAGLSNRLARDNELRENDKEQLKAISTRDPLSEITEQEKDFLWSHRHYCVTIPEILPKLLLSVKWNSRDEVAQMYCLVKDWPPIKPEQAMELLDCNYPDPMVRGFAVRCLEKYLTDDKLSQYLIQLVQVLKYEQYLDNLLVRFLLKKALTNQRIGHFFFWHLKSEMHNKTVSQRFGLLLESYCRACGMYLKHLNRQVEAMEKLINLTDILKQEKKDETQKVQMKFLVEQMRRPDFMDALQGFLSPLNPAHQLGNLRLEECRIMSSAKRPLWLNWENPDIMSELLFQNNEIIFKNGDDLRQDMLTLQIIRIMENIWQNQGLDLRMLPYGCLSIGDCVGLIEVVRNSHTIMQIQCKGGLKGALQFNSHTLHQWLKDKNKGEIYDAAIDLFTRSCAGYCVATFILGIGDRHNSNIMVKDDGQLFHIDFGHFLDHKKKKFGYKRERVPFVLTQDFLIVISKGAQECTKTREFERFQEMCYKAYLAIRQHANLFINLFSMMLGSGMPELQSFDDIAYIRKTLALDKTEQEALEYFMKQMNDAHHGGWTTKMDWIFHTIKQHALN
Procedure, shortened: (§1)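 Purified baculovirus-expressed human p110/p85α preincubated with compound 20 min at room temperature. Then 4 µM PI(4,5)P2 and 10 µM ATP (5 mM Hepes pH 7.5, 2.5 mM MgCl2) added for 15 min at 37 °C. PIP3 product detected by AlphaScreen competition using GST-GRP1, biotin-PIP3 and anti-GST acceptor/streptavidin donor beads, 1 h at room temperature.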

[2] = Solubility of compound in FaSSIF at pH 6.5 by HPLC-UV analysis; type: physicochemical
Procedure, shortened: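 A 4-mM or 1-mM DMSO stock was freeze-dried and the residue taken up in FaSSIF (pH 6.5: sodium taurocholate, lecithin, KH2PO4, KCl, NaOH). Sonicated 10 min, shaken 2 h, centrifuged 10 min at 3000 rpm and filtered. Filtrate measured by HPLC-UV against each compound's calibration curve.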

[3] = Cmax in Balb/c nude mouse at 50 mg/kg, po measured after 24 hrs by LC-MS/MS analysis; type: ADME, organism-based; design: dose 50 mg/kg, route oral; conditions: in vivo
Procedure, shortened: (§2)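 Female BALB/c-nu mice, n=2 per group, single oral dose of 50 mg/kg given as a solution in 10% DMSO, 10% Cremophor EL, 15% PEG400, 15% HPCD. Heparinized blood drawn at 0.25, 2, 4, 7 and 24 h; plasma stored at –80 °C. Plasma levels by LC–MS/MS; parameters by non-compartmental analysis.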

[4] = AUC in Balb/c nude mouse at 50 mg/kg, po measured after 24 hrs by LC-MS/MS analysis; type: ADME, organism-based; design: dose 50 mg/kg, time < 24 hr, route oral; conditions: in vivo; procedure, shortened: as §2
[5] = Antiproliferative activity against PTEN negative human PC3 cells measured after 96 hrs by CCK-8 assay; type: functional, cell-based; conditions: PC-3, 96 h
Procedure, shortened: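 PC-3 prostate cells (ATCC) exposed to a range of compound concentrations for 96 hours; growth inhibition read with Cell Counting Kit-8.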

PI3K p110 beta/p85 alpha = PI3K p110 beta/p85 alpha (Homo sapiens, UniProt P42338); assay: Inhibition of human PI3K p110beta/p85alpha expressed in baculovirus preincubated for 20 mins followed by addition of phosphorylate phosphatidylinositol-4,5-bisphosphate as substrate and ATP measured after 15 mins by AlphaScreen competition assay; procedure, shortened: as §1
Sequence of PI3K p110 beta/p85 alpha (P27986 whole entry): as the sequence (P27986 whole entry) above
Sequence of PI3K p110 beta/p85 alpha (P42338 whole entry): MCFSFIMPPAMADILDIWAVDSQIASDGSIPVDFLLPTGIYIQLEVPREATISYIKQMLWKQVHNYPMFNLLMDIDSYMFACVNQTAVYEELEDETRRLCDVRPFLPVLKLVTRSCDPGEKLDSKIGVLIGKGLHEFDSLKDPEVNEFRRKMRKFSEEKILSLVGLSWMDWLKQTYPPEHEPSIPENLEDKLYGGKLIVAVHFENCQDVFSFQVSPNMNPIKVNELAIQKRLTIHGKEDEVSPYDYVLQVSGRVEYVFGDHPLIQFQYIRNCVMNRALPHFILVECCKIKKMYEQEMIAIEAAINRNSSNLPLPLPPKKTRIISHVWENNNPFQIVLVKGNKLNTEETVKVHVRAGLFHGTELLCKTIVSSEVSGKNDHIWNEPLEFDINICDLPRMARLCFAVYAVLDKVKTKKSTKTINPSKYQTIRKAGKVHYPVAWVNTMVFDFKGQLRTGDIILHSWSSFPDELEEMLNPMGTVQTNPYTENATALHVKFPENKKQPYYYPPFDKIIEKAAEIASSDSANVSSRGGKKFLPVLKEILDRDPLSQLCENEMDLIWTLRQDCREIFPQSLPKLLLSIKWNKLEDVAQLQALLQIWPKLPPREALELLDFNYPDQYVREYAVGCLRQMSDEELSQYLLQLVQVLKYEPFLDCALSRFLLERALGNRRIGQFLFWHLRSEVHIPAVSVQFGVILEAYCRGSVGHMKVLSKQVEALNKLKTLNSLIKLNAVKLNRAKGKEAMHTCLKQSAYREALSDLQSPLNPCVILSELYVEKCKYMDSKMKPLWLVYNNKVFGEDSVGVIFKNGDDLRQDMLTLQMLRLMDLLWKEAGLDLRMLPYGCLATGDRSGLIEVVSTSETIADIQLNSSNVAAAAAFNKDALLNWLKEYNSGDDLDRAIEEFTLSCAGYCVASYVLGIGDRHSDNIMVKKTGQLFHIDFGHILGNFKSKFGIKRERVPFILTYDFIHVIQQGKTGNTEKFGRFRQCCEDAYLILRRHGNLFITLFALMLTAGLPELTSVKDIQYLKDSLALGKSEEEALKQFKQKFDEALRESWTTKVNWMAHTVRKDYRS

[6] = Antitumor activity PTEN negative human PC3 cells xenografted into nude mouse assessed as tumor growth inhibition at 6.25 mg/kg, qd administered orally for 11 days; type: functional; conditions: PC-3, po, 264 h, read-out: TGI
Procedure, shortened: (§3)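 PC-3 grown as subcutaneous tumors in nude mice; dosing began (day 0) at about 130 mm3. Four mice per group, randomized to vehicle or drug by oral sonde once daily on days 0–10; vehicle 10% DMSO, 10% Cremophor EL, 15% PEG400, 15% HPCD. TV = (L W²)/2; TGI = [1 − (T − T0)/(C − C0)] × 100; body weight as W/W0 × 100.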

[7] = Permeability of compound by PAMPA method; type: ADME; conditions: read-out: permeability
Mus musculus = assay: Toxicity in nude mouse xenografted with PTEN negative human PC3 cells assessed as body weight loss; type: organism-based, PC-3; conditions: in vivo; procedure, shortened: as §3
[8] = Metabolic stability in mouse liver microsomes assessed as clearance; type: ADME; conditions: read-out: CLH
[9] = Metabolic stability in human liver microsomes assessed as clearance; type: ADME; conditions: read-out: CLH

Row | IC50 [1] [nM] | solubility [2] [µg/mL] | Compound | IC50 [5] [nM] | also measured
1 | 130 | < 3 | CN(C(=O)N1CCc2c(-c3cnc(N)nc3)nc(N3CCOCC3)nc21)c1ccccc1 |  | 
2 | 64 |  | CCc1ccccc1NC(=O)N1CCc2c(-c3cnc(N)nc3)nc(N3CCOCC3)nc21 |  | 
3 |  | < 3 | Nc1ncc(-c2nc(N3CCOCC3)nc3c2CCN3C(=O)Nc2ccccc2)cn1 |  | Cmax [3]: 104 ng/mL; AUC at 24 h [4]: 437 ng·h/mL
4 |  | 11 (≈ 20.2 µM) | CCN1CCN(c2ccc(NC(=O)N3CCc4c(-c5cnc(N)nc5)nc(N5CCOCC5)nc43)c(C)c2)CC1 | 210 | 
5 | 26 | < 18 | CCN1CCN(C(=O)c2ccc(NC(=O)N3CCc4c(-c5cnc(N)nc5)nc(N5CCOCC5)nc43)c(C)c2)CC1 | 250 | 
6 |  | < 12 | Nc1ncc(-c2nc(N3CCOCC3)nc3c2CCN3c2cccnc2)cn1 |  | 
7 | 52 | < 14 | Cc1ccccc1NC(=O)N1CCc2c(-c3cnc(N)nc3)nc(N3CCOCC3)nc21 |  | 
8 |  | 20 (≈ 35.3 µM) | CCN1CCN(c2cc(F)c(NC(=O)N3CCc4c(-c5cnc(N)nc5)nc(N5CCOCC5)nc43)c(F)c2)CC1 | 58 | Cmax [3]: 460 ng/mL; AUC at 24 h [4]: 5680 ng·h/mL; IC50 (PI3K p110 beta/p85 alpha): 7 nM; inhibition in vivo at 6.25 mg/kg [6]: 82%; Papp [7]: 1.1 ×10⁻⁶ cm/s; Activity (Mus musculus): Non-toxic; microsomal CLint [8]: 7.6 µL/min/mg; microsomal CLint [9]: 2.2 µL/min/mg
9 | 260 | 56 (≈ 143 µM) | Cc1nc(N)ncc1-c1nc(N2CCOCC2)nc2c1CCN2c1cccnc1 |  | 
10 | 81 | 13 (≈ 28.2 µM) | CC(C)c1ccccc1NC(=O)N1CCc2c(-c3cnc(N)nc3)nc(N3CCOCC3)nc21 |  | 
